SIAE inh: human SIAE inhibitors, primary screen, biochemical, fluorescence polarization, FP-Rh probe, 1536-well HTS. AID 1053197, 2014. SIAE FP-Rh probe binding. 0.69% of 370,000 active. Sialate O-acetylesterase (Homo sapiens), Q9HAT2. inhibition, % at 9.66 µM;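 active = inhibition above a cutoff: mean of compounds within the control limits plus 3 SD of those, cut at about 17% in these data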
ARNT TACC3 PPI: disruptors of ARNT/TACC3 protein interaction, primary screen, biochemical, AlphaScreen, single concentration. Transforming acidic coiled-coil-containing protein 3 (Homo sapiens), Q9Y6A5. AlphaScreen His-ARNT PAS-B/GST-TACC3 binding, luminescence; TACC3 fragment carries E629A point mutation. inhibition, % at 9.99 µM. 0.66% of 390,000 active;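 active = mean inhibition of replicates at least 50% and at least half of replicates each reaching 50%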
mABHD4 FP: ABHD4 inhibitors, primary screen, biochemical, fluorescence polarization, mouse; inhibition, % at 8.92 µM; purified mABHD4, FP-Rh probe fluorescence polarization; AID 720543, 2013; 0.54% of 370,000 active;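 active = inhibition exceeding the mean over every tested compound plus 3 SD, cut at about 30% in these data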
Target sequence (Q8VD66 whole entry, looked up): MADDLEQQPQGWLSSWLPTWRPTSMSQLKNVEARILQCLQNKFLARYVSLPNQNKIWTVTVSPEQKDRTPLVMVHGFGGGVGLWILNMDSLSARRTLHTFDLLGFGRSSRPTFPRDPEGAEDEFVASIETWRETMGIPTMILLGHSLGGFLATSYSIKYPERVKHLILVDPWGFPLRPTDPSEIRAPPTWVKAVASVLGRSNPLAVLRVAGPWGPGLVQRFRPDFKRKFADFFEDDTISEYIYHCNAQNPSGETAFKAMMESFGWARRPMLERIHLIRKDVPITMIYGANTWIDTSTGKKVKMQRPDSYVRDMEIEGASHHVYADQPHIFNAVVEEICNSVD
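Assay system: mABHD4 protein; medium: HEPES pH 7.0, NaCl, Pluronic buffer; dosing: 8.92 µM, single dose; schedule: 45 min + 60 min at 25 °C; signal: FP readout, ex 525 nm / em 598 nm; read-out: normalized percent inhibition of probe labeling; repeats: single replicate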
TCR CD3 inh: inhibitors of human TCR-CD3 interaction, primary screen, biochemical, fluorescence, TAMRA-labeled TCR probe. 0.37% of 360,000 active. inhibition, % at 9.4 µM. T-cell receptor (TCR); in the data active = inhibition above about 19%;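 also: recombinant mutant TCR 2C K166C tagged with TAMRA read by polarization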
HTRA1 inhibitor: HTRA1 serine protease inhibitors, primary screen, biochemical, fluorescence polarization, HTS | 0.5% of 340,000 active | inhibition, % at 5.96 µM | Q92743 | recombinant HTRA1, FP-rhodamine activity-based probe; in the data active = inhibition above about 36%
SIAE confirm: human SIAE inhibitors, retest, confirmation, biochemical, fluorescence polarization, FP-Rh probe, triplicate; inhibition, % at 9.66 µM; SIAE FP-Rh activity-based probe; 13% of 2,300 active; shares compounds with SIAE inh; AID 1117263, 2014;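 active = mean inhibition of the replicates above the hit cutoff set in the primary screen, cut at about 17% in these data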;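 also: inhibitors lower polarization as more probe stays unbound to SIAE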
A number is an active result; . = inactive; / = no result given. Rows were chosen to be rich in hits. Some 1.8% of all compounds tested hit in one or more screens of this group.

SMILES	SIAE inh	ARNT TACC3 PPI	mABHD4 FP	TCR CD3 inh	HTRA1 inhibitor	SIAE confirm
O=[N+]([O-])c1cccc(CN2CCN(c3cccc4[nH]ccc34)CC2)c1	20.4	.	.	.	.	.
CO[C@@H]1CN(C)C(=O)c2ccc(NC(=O)Nc3ccc(Cl)cc3)cc2OC[C@@H](C)N(C(=O)Nc2c(C)noc2C)C[C@H]1C	/	.	/	/	/	/
COc1cc(/C=N\Nc2nc(-c3ccc(C)cc3)c(NC(C)=O)s2)ccc1O	21.8	.	.	.	.	32.8
Cc1ccc(F)c(NC(=S)Nc2cccc3ccccc23)c1	18	.	.	.	.	.
C[C@H]1CN([C@@H](C)CO)C(=O)c2cccc(NC(=O)c3ccc(-c4nccs4)cc3)c2O[C@@H]1CN(C)C(=O)Nc1ccccc1	/	.	/	/	/	/
CN(C)/C=C1\SC(=S)N(c2ccc(F)cc2)C1=O	.	.	.	.	.	/
O=C(COC(=O)Cn1nnc(-c2ccccc2)n1)Nc1ccccc1Br	.	.	.	.	.	/
CCC(=O)N1C[C@H](C)[C@H](OC)CN(C)C(=O)c2ccc(NC(=O)Nc3ccccc3)cc2OC[C@@H]1C	/	.	/	/	/	/
COCC#Cc1ccc2c(c1)O[C@@H](CN(C)Cc1ccccn1)[C@H](C)CN([C@@H](C)CO)S2(=O)=O	/	.	/	/	/	/
Cc1ccc(C(=O)N(CCCN(C)C)c2nc3ccc(Cl)cc3s2)cc1C	.	.	.	.	.	/
Cc1ccc2c(c1)=C(c1sc(N(C)c3ccc(O)cc3)nc1O)C(=O)N=2	17.4	.	.	.	.	.
CC(=O)Nc1cc(-c2ccccc2N(C)C)cn2c(-c3cccc(C(F)(F)F)c3)cnc12	18.1	/	.	.	/	.
COc1cccc(/C=N/NC(=O)c2c(-c3ccccc3)noc2C)c1O	.	/	.	.	.	/
C/C(=N\Nc1nc2ccccc2[nH]1)c1ccc2c(c1)OCO2	.	/	.	.	.	/
CO[C@@H]1CN(C)C(=O)c2cc(NS(=O)(=O)c3ccccc3C)ccc2OC[C@@H](C)N(S(C)(=O)=O)C[C@H]1C	/	.	/	/	/	/
COc1ccc(C(=O)NCc2ccc3c(c2)cc(C)n3C)cc1	.	.	.	.	.	/
Cc1ccc(NC(=S)c2ccc(N(C)C)cc2)cc1	17.2	.	.	.	.	.
Cc1ccc([N+](=O)[O-])cc1NC(=O)C1CCN(S(C)(=O)=O)CC1	19.6	.	.	.	.	.
COc1cc(CNc2cc(C)ccc2C)cc(OC)c1OC	24.4	.	.	.	.	.
COCC(=O)Nc1ccc2c(c1)[C@@H]1C[C@H](CC(=O)N3CCc4ccccc4C3)O[C@@H](CO)[C@@H]1O2	/	.	/	/	/	/
Cc1ccc(NC(=O)c2ccc(NCC3CCCO3)c([N+](=O)[O-])c2)cc1Cl (configuration not stated)	72	.	.	.	.	.
C[C@@H]1CCCCO[C@H](CN(C)Cc2ccncc2)[C@H](C)CN([C@@H](C)CO)C(=O)c2cc(NC(=O)Nc3ccc(C(F)(F)F)cc3)ccc2O1	/	.	/	/	/	/
CCCNC(=O)Nc1ccc2c(c1)OC[C@@H](C)N(C(=O)c1ccccc1F)C[C@H](C)[C@H](OC)CN(C)C2=O	/	.	/	/	/	/
COc1ccccc1CNC(=O)C[C@H]1C[C@H]2c3cc(NC(=O)Nc4ccc(C(F)(F)F)cc4)ccc3O[C@H]2[C@@H](CO)O1	/	.	/	/	/	/
O=C(C1CC1)N1C[C@H]2[C@@H](c3ccccc31)[C@@H](CO)N2Cc1ccccc1Cl	/	.	/	/	/	/
SMILES	SIAE inh	ARNT TACC3 PPI	mABHD4 FP	TCR CD3 inh	HTRA1 inhibitor	SIAE confirm
CC(C)CC#Cc1ccc2c(c1)O[C@@H](CN(C)C(=O)NC(C)C)[C@H](C)CN([C@@H](C)CO)S2(=O)=O	/	.	/	/	/	/
NS(=O)(=O)c1ccc(N/N=C/C=C/c2ccccc2[N+](=O)[O-])cc1	23.9	/	.	.	.	.
Cc1cc(-c2csc(NC(=O)c3ccc(=O)[nH]c3)n2)c(C)n1Cc1ccccc1	25.9	.	.	.	.	.
CN1CCN(c2ccc(NC(=O)c3ccc(-c4ccc(Br)cc4)o3)cc2)CC1	.	.	.	.	.	/
C=CCN1C(=O)[C@]2(O[C@H](CCn3cc([C@H](O)c4ccccc4)nn3)[C@@H]([Si](C)(C)c3ccc(OC)cc3)[C@@H]2C)c2cc(N3CCC3=O)ccc21	/	.	/	/	/	/
Cc1sc(N/N=C/c2cccnc2)nc1-c1ccccc1	17	.	.	.	.	.
O=C(CSc1ncccn1)N1CCc2ccccc2C1	.	.	.	.	.	/
O=C1c2ccccc2C(Nc2ccc3c(c2)OCO3)N1Cc1ccco1 (configuration not stated)	18.8	.	.	.	.	.
COc1cccc(OCCn2cc(/C=N/NC(=O)c3ccncc3)c3ccccc32)c1	30.5	.	.	.	.	.
C[C@@H](NC(=O)[C@@H]1[C@@H](CO)[C@@H]2Cn3c(ccc(-c4cccnc4)c3=O)[C@H]1N2C)c1ccccc1	/	.	/	/	/	/
CO[C@@H]1CN(C)C(=O)c2ccc(NS(=O)(=O)c3ccccc3F)cc2OC[C@H](C)NC[C@H]1C	/	.	/	/	/	/
CC1=C(c2ccccc2)[N+](=O)C2(CCCC2)N1[O-]	.	.	.	.	.	/
C[C@@H]1CCCCO[C@@H](CN(C)S(=O)(=O)c2cccs2)[C@H](C)CN([C@H](C)CO)C(=O)c2cc(NS(C)(=O)=O)ccc2O1	/	.	/	/	/	/
CC(=O)c1ccc(NC(=S)NCCCn2ccnc2)cc1	.	.	.	.	.	/
Cc1ccc(C(=O)N2CC=C(c3ccccc3)CC2)s1	19.4	.	.	.	.	.
C[C@H](CO)N1C[C@H](C)[C@@H](CN(C)S(=O)(=O)c2ccc(F)cc2)OCCCC[C@H](C)Oc2ccc(NC(=O)Nc3ccccc3)cc2C1=O	/	.	/	/	/	/
C[C@H]1CN([C@@H](C)CO)C(=O)Cc2cc(NC(=O)Cn3cnnn3)ccc2O[C@@H]1CN(C)C(=O)Nc1ccc(C(F)(F)F)cc1	/	.	/	/	/	/
C[C@@H]1CCCCO[C@@H](CN(C)C(=O)NC2CCCCC2)[C@@H](C)CN([C@H](C)CO)C(=O)c2cc(NS(=O)(=O)c3cccs3)ccc2O1	/	.	/	/	/	/
CNC(=S)Nc1cccc(C(C)=O)c1	17.1	.	.	.	.	.
O=C(CSc1ccc(-c2ccco2)nn1)Nc1ccc(F)cc1F	18.8	.	.	.	.	.
c1cc2c3c(cccc3c1)NC1(CCCCC1)N2	30.4	.	.	.	.	.
N#Cc1ccc(N=c2ssnc2Cl)cc1	22.4	.	.	.	.	17.1
COc1ccc(CC2=CC(=O)c3ccccc3C2=O)cc1	18	.	.	.	.	.
COc1cccc(C(=O)Nc2ccc3c(c2)OC[C@@H](C)N(C(C)=O)C[C@@H](C)[C@@H](OC)CN(C)C3=O)c1	/	.	/	/	/	/

Compound activity from PubChem BioAssay.
